NPY-Y2 antag – NPY-Y2 (human) receptor antagonism | P49146 | NPY-Y2 expressing cells, antagonist mode | inhibition, % at 2.7 µM | hit rate 0.99% among 140,000; in the data active means inhibition above about 17%;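 further: 0% = vehicle with agonist challenge and 100% = reference antagonist with challenge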
Target sequence (P49146 whole entry, looked up): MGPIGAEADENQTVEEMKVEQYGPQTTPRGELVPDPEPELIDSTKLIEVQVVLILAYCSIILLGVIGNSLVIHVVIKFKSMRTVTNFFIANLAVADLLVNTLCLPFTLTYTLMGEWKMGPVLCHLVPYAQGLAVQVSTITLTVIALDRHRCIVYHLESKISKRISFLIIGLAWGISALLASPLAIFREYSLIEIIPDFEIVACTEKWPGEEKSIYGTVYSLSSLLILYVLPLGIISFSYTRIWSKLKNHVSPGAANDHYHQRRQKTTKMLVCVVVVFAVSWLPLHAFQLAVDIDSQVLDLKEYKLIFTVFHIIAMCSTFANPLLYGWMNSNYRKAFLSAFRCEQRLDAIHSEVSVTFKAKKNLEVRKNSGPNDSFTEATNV
NPY-Y1 antag – blocks the human neuropeptide Y Y1 receptor. AID 1040. hit rate 1% among 200,000. inhibition, % at 3.6 µM. HEK293-CNG Y1 cells, membrane potential fluorescence; NPY at EC95, then isoproterenol;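 active means inhibition above the campaign mean inhibition of all tested compounds plus 3 SD, cut at about 20% in these data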;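 further: 0% = DMSO wells given NPY plus isoproterenol and 100% = isoproterenol alone without NPY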
Target sequence (P25929 whole entry, looked up): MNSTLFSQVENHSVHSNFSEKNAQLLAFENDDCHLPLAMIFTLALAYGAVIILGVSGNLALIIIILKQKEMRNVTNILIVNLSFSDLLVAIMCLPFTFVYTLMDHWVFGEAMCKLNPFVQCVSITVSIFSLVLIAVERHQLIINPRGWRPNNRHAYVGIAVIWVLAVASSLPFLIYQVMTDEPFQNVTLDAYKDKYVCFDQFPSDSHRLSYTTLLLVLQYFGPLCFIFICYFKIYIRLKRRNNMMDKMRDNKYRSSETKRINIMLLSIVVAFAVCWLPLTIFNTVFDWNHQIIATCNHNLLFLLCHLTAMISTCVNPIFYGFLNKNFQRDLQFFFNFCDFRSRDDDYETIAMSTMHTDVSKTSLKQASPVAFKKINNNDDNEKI
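Assay system: HEK293 Y1/CNG channel cell line; Doses: single compound dose of 3.6 µM, 0.4% DMSO; Timing: dye 3 h, compound 60 min room temperature, stimulation 45 min; Technique: Membrane-potential fluorescent dye readout; Measure: % inhibition of NPY effect.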
NPY2 pot ag – potentiators or agonists of human neuropeptide Y receptor Y2; P49146; cells expressing NPY-Y2, potentiator/agonist read-out; activation, % at 3.6 µM; hit rate 0.45% among 220,000; in the data active means activation above about 27%;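 further: cells stimulated with NPY near EC25 plus isoproterenol at EC100; 0% = vehicle plus submaximal agonist and 100% = vehicle plus saturating agonist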
NPY1 pot ag – potentiates or activates human NPY-Y1 receptor | hit rate 0.37% among 220,000 | NPY-Y1 expressing cells, potentiator/agonist activation | activation, % at 3.6 µM | P25929 | AID 1304; in the data active means activation above about 33%, passing the limit was not always enough;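 further: cells stimulated with NPY at EC10 then isoproterenol at EC100; 0% = low agonist plus stimulus and 100% = saturating agonist plus stimulus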
NPY1 antag conf – confirmation of human neuropeptide Y receptor Y1 antagonists; HEK293-CNG NPY-Y1, membrane potential fluorescence, cAMP; NPY challenge against isoproterenol-raised cAMP; shares compounds with NPY-Y1 antag; inhibition, % at 3.6 µM; hit rate 21% among 1,200; in the data active means inhibition above about 20%;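 further: 0% = vehicle with agonist plus stimulus and 100% = stimulus alone without agonist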
NPY-Y2 antag ct – human NPY-Y2 antagonism in NPY-Y1 counter-screen; inhibition, % at 3.6 µM; HEK293 NPY-Y2 CNG membrane potential fluorescence; cells given NPY, then isoproterenol; hit rate 28% among 1,200; shares compounds with NPY-Y1 antag; in the data active means inhibition above about 17%;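 further: 0% = DMSO with agonist challenge and 100% = reference antagonist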
NPY-Y1 confirm – human NPY-Y1 potentiation or agonism, confirmation; shares compounds with NPY1 pot ag; cell-based NPY-Y1 potentiator/agonist assay; activation, % at 3.6 µM; hit rate 20% among 280; AID 1546; in the data active means activation above about 45%;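 further: cells challenged with NPY at its EC10 plus isoproterenol stimulus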
NPY-Y2 counter – potentiates or activates NPY-Y2, counter-screen for NPY-Y1 hits; hit rate 20% among 280; shares compounds with NPY1 pot ag; activation, % at 3.6 µM; HEK293-CNG cells, membrane-potential fluorescence (FLIPR), 1536-well; AID 1649
NPY-Y1 ag – activates human NPY-Y1, counter-screen for NPY-Y1 potentiators; activation, % at 3.6 µM; HEK293 Y1-CNGC, membrane potential fluorescence, agonist mode; shares compounds with NPY1 pot ag; hit rate 50% among 280; AID 1697;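 active means percent activation above the mean of DMSO-only control wells plus 3 SD of those wells, cut at about 18% in these data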;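 further: cells challenged with isoproterenol plus Ro 20-1724 with no NPY in test wells; Y1 agonism lowers isoproterenol-driven cAMP and reduces probe fluorescence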
NPY-Y2 agonist – counter-screen for NPY-Y1 potentiators or agonists: agonists of NPY-Y2. shares compounds with NPY1 pot ag. HEK293 Y2-CNGC, membrane potential fluorescence, agonist mode. activation, % at 3.6 µM. hit rate 67% among 280. AID 1698;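 active means activation above the solvent-only control wells' mean plus 3 SD, cut at about 11% in these data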;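 further: 0% = DMSO with isoproterenol and 100% = 40 nM NPY maximal response; agonism lowers cAMP so well fluorescence drops in active wells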
CNGC inh 2 – counter-screen for NPY-Y1 potentiators or agonists: CNG channel inhibitors; hit rate 42% among 280; AID 1704; HEK293-CNG parental, isoproterenol cAMP, membrane potential fluorescence; shares compounds with NPY1 pot ag; inhibition, % at 3.6 µM;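 active means inhibition above the mean of stimulated solvent-only control wells plus 3 SD, cut at about 22% in these data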;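 further: 0% = isoproterenol-stimulated DMSO wells and 100% = unstimulated DMSO wells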
NPY-Y2 confirm – confirmation of human NPY-Y2 receptor potentiators or agonists; shares compounds with NPY2 pot ag; cell-based NPY-Y2 potentiator/agonist assay; activation, % at 3.6 µM; hit rate 20% among 450; AID 1539
NPY-Y1 potentiator – potentiates or activates NPY-Y1, counter-screen for NPY-Y2 hits. shares compounds with NPY2 pot ag. Y1 HEK293-CNG cells, membrane potential fluorescence. activation, % at 3.6 µM. hit rate 20% among 450. AID 1651; in the data active means activation above about 45%;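 further: cells stimulated with submaximal NPY then isoproterenol with phosphodiesterase inhibitor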
NPY-Y1 agonist 2 – human NPY-Y1 agonism as NPY-Y2 potentiator counter-screen. hit rate 37% among 450. HEK293 Y1-CNGC, membrane potential fluorescence. activation, % at 3.6 µM. AID 1702. shares compounds with NPY2 pot ag;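 active means activation above the mean of DMSO-only control wells plus 3 SD, cut at about 18% in these data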;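 further: cells stimulated with 1 µM isoproterenol plus the PDE inhibitor Ro 20-1724; 0% = isoproterenol with DMSO and no NPY and 100% = 40 nM NPY; Y1 agonists lower the membrane potential dye signal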
CNGC inh – blocks CNG channel activity, counter-screen for NPY-Y2 potentiators; shares compounds with NPY2 pot ag; HEK293-CNG parental, isoproterenol cAMP, membrane potential fluorescence; inhibition, % at 3.6 µM; hit rate 32% among 450; AID 1703;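 active means inhibition above the control-well mean plus 3 SD of those wells, cut at about 22% in these data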;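 further: 0% = DMSO with isoproterenol and 100% = DMSO without isoproterenol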
Y2 agonist ctr – NPY-Y2 agonism, counter-screen for Y2 potentiators; activation, % at 3.6 µM; AID 1710; shares compounds with NPY2 pot ag; HEK293 Y2/CNGC cells, membrane potential fluorescence, agonist mode; hit rate 56% among 450;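 active means activation above the mean of solvent-only control wells plus 3 SD, cut at about 10% in these data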;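 further: cells stimulated by isoproterenol with no NPY added so direct agonism is tested; 0% = DMSO with isoproterenol alone and 100% = NPY at EC100 plus isoproterenol; agonism lowers probe fluorescence through less cAMP and CNG channel opening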
The depositor's hits bear a star; / = no result shown. This is a sample that favours compounds with a hit; in the whole collection about 1.8% have one here. Unless noted, no stated cut-off is given here; in the data, active means activation above about 33%; inactive means the rest.

SMILES	NPY-Y2 antag	NPY-Y1 antag	NPY2 pot ag	NPY1 pot ag	NPY1 antag conf	NPY-Y2 antag ct	others
CN(C)c1ccc(-[n+]2c(-c3ccccc3)cc(-c3ccccc3)cc2-c2ccccc2)cc1	/	50*	51*	34	35*	18*	NPY-Y2 confirm=6;NPY-Y1 potentiator=-5;NPY-Y1 agonist 2=-13;CNGC inh=-22;Y2 agonist ctr=12*
CCc1cccc(C)c1NC(=S)N1CC2CC(C1)c1cccc(=O)n1C2 (centres undefined)	0	5	-2	-16	/	/
COc1ccccc1Cn1c(SCC(=O)C(C)(C)C)nc2cc(C(=O)N3CCC4(CC3)OCCO4)ccc2c1=O	/	6	5	7	/	/
CCN(CC)c1ccc(/C=C2/C(=O)NC(=O)N(CC3CCCO3)C2=O)cc1 (centres undefined)	-2	-3	-2	-3	/	/
Cc1cc(C=O)c(C)n1C1CC1	/	4	3	3	/	/
O=[N+]([O-])c1ccc(N2CCNCC2)c2ncccc12	0	-8	47*	74*	/	/
O=c1[nH]c(=O)n(C2CCCCC2)c(O)c1/C=C/C=Nc1ccccc1	/	/	14	33	/	/
COc1cccc(C(=O)C2CCCN(Cc3ccc4nonc4c3)C2)c1 (centres undefined)	/	29*	-18	-8	9	6
O=P(Nc1ccccc1)(Nc1ccccc1)Oc1ccc(Cl)cc1	1	-2	14	41*	/	/	NPY-Y1 confirm=33;NPY-Y2 counter=20;NPY-Y1 ag=23*;NPY-Y2 agonist=22*;CNGC inh 2=44*
Cc1nn(Cc2ccccc2)c(Cl)c1C(=O)OCC(=O)Nc1cccc2ccccc12	12	-5	45*	25	/	/	NPY-Y2 confirm=-19;NPY-Y1 potentiator=-20;NPY-Y1 agonist 2=-12;CNGC inh=-14;Y2 agonist ctr=-8
Cc1ccsc1C(=O)C1CCCN(Cc2cccn2-c2ccccn2)C1 (centres undefined)	/	29*	-35	-36	21*	24*
COc1ccc2ccc(O)c(CN3CC=C(c4ccccc4)CC3)c2c1	/	23*	-19	-26	15	24*
Cc1ccc(N2CCN(CCc3ccccc3)CC2)cc1	0	-1	-1	-14	/	/
CCN1CC2([N+](=O)[O-])CC=C(Cl)C([N+](=O)[O-])(C1)C2 (centres undefined)	/	-3	-9	2	/	/
Cc1nc(SCc2c(Cl)cccc2Cl)nc(OC(=O)N(C)C)c1C	/	/	12	-1	/	/
CCOC(=O)C1(CCc2ccccc2)CCN(C2CCSCC2)CC1	/	23*	-14	-22	11	10
O=c1[nH]c(=O)n(-c2cccc3ccccc23)c(O)c1/C=N/N1CCCCC1c1cccnc1 (centres undefined)	10	25*	-2	-8	3	4
CN1CCN(c2ccc([N+](=O)[O-])c3cccnc23)CC1	4	3	-11	-22	/	/
COCCNCCOc1ccc(C(C)(C)c2ccccc2)cc1	7	2	-10	-30	/	/
N#CC(C#N)=NNc1ccc(-n2ccc(C(F)(F)F)n2)cc1	/	/	68*	55*	/	/
OC1/C(=C/c2ccccc2F)N2CCC1CC2 (centres undefined)	/	0	-11	11	/	/
CN(C)C(Cc1ccccc1)C(=O)c1ccc(-c2ccccc2)cc1 (centres undefined)	12	27*	-20	-34	10	13
Clc1cccc(N2CCNCC2)c1Cl	4	8	32*	1	/	/	NPY-Y2 confirm=14;NPY-Y1 potentiator=15;NPY-Y1 agonist 2=9;CNGC inh=11;Y2 agonist ctr=8
O=C(N/N=C/c1c(O)n(Cc2ccco2)c(=O)[nH]c1=O)c1ccccc1O	/	/	-14	-5	/	/
Cc1ccccc1C(O)(Cc1ccccc1)C1CN2CCC1CC2 (centres undefined)	11	21*	-7	-26	5	9
SMILES	NPY-Y2 antag	NPY-Y1 antag	NPY2 pot ag	NPY1 pot ag	NPY1 antag conf	NPY-Y2 antag ct	others
CN(C)c1ccc(/C=C2/C(=N\O)C3CCN2CC3)cc1	/	/	5	44	/	/
Cc1cc(NCCN)nc2ccccc12	12	21*	-20	-31	13	16
CN1CCC(N(C)c2nc(-c3ccc([N+](=O)[O-])cc3)nc3ccccc23)CC1	1	1	11	25	/	/
CC(C)(C)NC(=S)/N=C(\N)N[N+](=O)[O-]	/	0	0	6	/	/
COc1ccc(C(=O)c2nc3ccccc3n2C(C)C)cc1	/	-3	-13	-8	/	/
CC(C)(O)[C@H]1O[C@H]2CC[C@@]3(C)[C@@](O)(CC[C@H]4Cc5c([nH]c6ccccc56)[C@@]43C)C2=CC1=O	/	-14	24	43*	/	/	NPY-Y1 confirm=49*;NPY-Y2 counter=41*;NPY-Y1 ag=53*;NPY-Y2 agonist=43*;CNGC inh 2=44*
CCOC(=O)c1c(-n2c(C)cc(C=C3C(=O)NC(=O)NC3=O)c2C)sc2c1CCCC2	2	-13	10	39*	/	/	NPY-Y1 confirm=93*;NPY-Y2 counter=73*;NPY-Y1 ag=77*;NPY-Y2 agonist=68*;CNGC inh 2=28*
